# Compound activity deposited in PubChem by several laboratories.
# Rows were chosen to be rich in hits. Some 1% of all compounds tested hit in one or more screens of this group.
# PKA-R2B act: activators of PKA-R2B holoenzyme, primary screen, biochemical, fluorescence polarization, Cy5-IP20, human. cAMP-dependent protein kinase catalytic subunit beta (Homo sapiens) + cAMP-dependent …. PKA-R2B holoenzyme dissociation; R2B truncated from residue 108, S112A mutant; 0% DMSO only, 100% 113 µM cGMP. activation, % at 11.4 µM. actives 0.079% (n = 340,000);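 active = activation above a cutoff set at the mean over all compounds plus 3 SD, cut at about 18% in these data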;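 note: higher means more holoenzyme dissociation and a rise in polarization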
# Target sequence (P31323 whole entry, looked up, other chains not shown, the tested form may be a part): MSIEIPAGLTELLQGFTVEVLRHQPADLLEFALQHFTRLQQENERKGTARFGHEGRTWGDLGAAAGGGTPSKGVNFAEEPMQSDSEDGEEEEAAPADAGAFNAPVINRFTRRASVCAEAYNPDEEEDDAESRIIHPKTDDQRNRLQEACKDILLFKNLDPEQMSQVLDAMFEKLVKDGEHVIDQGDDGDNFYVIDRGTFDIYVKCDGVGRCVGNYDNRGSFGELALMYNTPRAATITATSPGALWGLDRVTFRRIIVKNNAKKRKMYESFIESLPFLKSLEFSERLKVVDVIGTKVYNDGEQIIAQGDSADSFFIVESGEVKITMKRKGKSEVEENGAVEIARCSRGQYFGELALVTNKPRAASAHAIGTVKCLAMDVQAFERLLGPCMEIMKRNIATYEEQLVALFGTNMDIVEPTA
# Neddyl block: inhibitors of cullin neddylation, primary screen, biochemical, TR-FRET, uHTS, NAE and Ubc12 | NEDD8-conjugating enzyme Ubc12 (Homo sapiens) + NEDD8-activating enzyme E1 regulatory … | inhibition, % at 25 µM | actives 0.58% (n = 360,000) | AID 651699, 2012; in the data active = inhibition above about 36%
# PKA-R1A act: activators of PKA-R1A holoenzyme, primary screen, biochemical, fluorescence polarization, Cy5-IP20, bovine R1A, mouse PKAc; PKA-R1A dissociation; scaled: DMSO 0%, 113 µM cGMP 100%; activation, % at 11.4 µM; cAMP-dependent protein kinase type I-alpha regulatory subunit (Bos taurus) + …; actives 0.083% (n = 340,000);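 active = percent activation above the mean of all tested compounds plus 3 SD, cut at about 19% in these data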;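 note: higher means more PKAc released from R1A so a rise in polarization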
# DDE Tn7 FP inh: inhibitors of Tn7 peptide binding to fibrin DD(E), primary screen, biochemical, fluorescence polarization, human fibrin, Tn7 probe; FP displacement of FITC-Tn7 peptide from fibrin DD(E); 0% = median of compound wells per plate; Fibrinogen beta chain (Homo sapiens), P02675; actives 0.13% (n = 370,000); inhibition, % at 8.3 µM;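 active = inhibition above the mean of compounds falling within the control limits plus 3 SD of them, cut at about 14% in these data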;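 note: 0% = plate median of compound wells and 100% = 10 µM Aha-Tn7 peptide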
#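 Measure: % inhibition scaled between sample-field median and high-control FP; Test system: human fibrin DD(E); Quantity: 2 µM final DD(E) protein; Doses: one dose, 8.3 µM nominal; Schedule: compound with protein 10 min, then 3 h after probe, room temperature; Detection: fluorescence polarization; Medium: Tris buffer with calcium and detergent, pH 7.8.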
# DDE Tn6 FP inh: inhibitors of Tn6 peptide binding to fibrin DD(E), primary screen, biochemical, fluorescence polarization, human fibrin, Tn6 probe; actives 0.21% (n = 370,000); Fibrin DD(E) TRITC-Tn6 fluorescence polarization displacement; inhibition, % at 8.3 µM;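 active = inhibition above a per-campaign cutoff: mean of compounds within control limits plus 3 SD, cut at about 15% in these data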;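 note: 0% = median of all compound wells on the plate and 100% = blocking peptide control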
# Neddyl conf: blockade of NEDD8 conjugation to cullin – biochemical, TR-FRET, single concentration, confirmation | shares compounds with Neddyl block | TR-FRET cullin neddylation biochemical assay | actives 13% (n = 1,800) | AID 652217, 2013 | calls only at 25 µM; in the data active = inhibition above about 40%;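 note: neddylation substrate is the cullin 1 ring ligase complex with SKP2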
# Numbers without * were called inactive; i = inactive; . = no result shown; + = active, no number.
SMILES,PKA-R2B act,Neddyl block,PKA-R1A act,DDE Tn7 FP inh,DDE Tn6 FP inh,Neddyl conf
Cc1ccc(C)c(OCC(=O)N/N=C/c2ccc(N3CCOCC3)cc2)c1,5,48*,11,8,1,+
COc1ccc2[nH]c3c(=O)n(N)c(C)nc3c2c1,-4,.,-5,2,0,.
O=C(NCC1CCCCC1)c1cc2ccccc2cc1O,-1,45*,-5,-1,3,.
O=C(CSC(=S)N1CCCC1)c1ccccc1,7,8,-1,5,11,.
O=C(CCn1cnc(-c2ccccc2)c1-c1ccccc1)N/N=C/c1ccccc1O,-14,54*,-1,-3,9,.
COc1ccccc1NS(=O)(=O)c1cccc(NC(=O)NCCCl)c1,2,0,-6,-5,-10,.
C/C(=N/NC(=O)COc1ccc(C(C)(C)C)cc1)c1ccc(N2CCOCC2)cc1,5,20,4,-3,3,.
O=C1C=C(O)c2c(O)cc(O)c(O)c2C1=O,-15,-21,-9,2,2,.
COc1cc(/C=N/Nc2nc3ccccc3[nH]2)cc(Br)c1OCC(=O)N(C)C,1,57*,7,-14,-10,+
COc1cccc(CNc2nc3nc(C)cc(=O)n3[nH]2)c1,13,1,5,1,-6,.
Cc1ccc2[nH]c3c(=O)n(N)c(C)nc3c2c1,.,41*,.,-9,-3,+
C#CCn1c2ccccc2c2nc3ccccc3nc21,-6,21,-3,1,7,.
CC(C)Oc1ccc(C(=O)N/N=C/c2ccc(-c3ccc(S(=O)(=O)Nc4ncccn4)cc3)o2)cc1,-7,48*,-5,-4,-14,.
O=S(=O)(c1cccs1)N1CN(Cc2cccs2)c2nc3ccccc3nc21,2,41*,-13,-6,1,.
COC(=O)c1sc2nc3c(cc2c1N)COC(C)(C)C3,-5,52*,-10,4,-3,+
CN(C)C(=O)N1CCN(C(=O)[C@H]2O[C@@H](n3ccc(N)nc3=O)[C@H](O)[C@@H]2O)CC1,.,.,.,-1,-3,.
CC(=O)c1ccc(-c2ccc(C(=O)N(C)Cc3nc4ccccc4c(=O)[nH]3)o2)cc1,-9,73*,-8,-5,6,.
O=C(Nc1ccccc1Cl)O[C@@H]1CC[C@@]23CCCN2C(=O)CCC[C@H]3C1,.,.,.,-2,-5,.
COc1ccc(/C=N/NC(=O)c2cccs2)c2ccccc12,0,46*,-6,0,-14,i
Cc1cc(N2CCN(C)CC2)nc2ccc(NC(=O)CCC(=O)NCCc3ccc(Cl)cc3)cc12,8,42*,2,6,0,i
CC1=C(C#N)C(c2ccc(O)cc2)C2=C(CCCC2=O)N1 (stereo unspecified),-1,44*,-14,0,2,i
N#Cc1cccc(-c2ccccc2C(=O)NC2CCCCN(Cc3ccc(Cl)cc3)C2=O)c1 (stereo unspecified),.,.,.,3,2,.
COCCn1nnnc1CN(Cc1cccnc1)Cc1cc2cc(OC)ccc2[nH]c1=O,-7,43*,-9,-3,-4,i
N#Cc1ccc2[nH]c(CO)c(-c3ccccc3)c2c1,-15,31*,-11,-9,-1,i
CSc1ccc(/C=N/NC(=O)c2sccc2C)cc1,-7,38*,3,3,-7,i
SMILES,PKA-R2B act,Neddyl block,PKA-R1A act,DDE Tn7 FP inh,DDE Tn6 FP inh,Neddyl conf
CC1(C)CC(=O)N(CC(=O)N2CCN(Cc3ccc4c(c3)OCO4)CC2)c2ccccc2S1(=O)=O,.,.,.,6,-5,.
Cc1ccc(-c2cc(C(F)(F)F)n3nc(C(=O)NCCCn4ccnc4)cc3n2)cc1C,-2,44*,-5,-1,-8,.
CCc1cc(=O)oc2cc(OCc3nn[nH]n3)ccc12,7,40*,-4,.,.,i
O=C(OCc1cc(=O)n2ccsc2n1)c1ccccc1O,-17,16,1,2,4,.
CCCN1CCCCC(NC(=O)c2ccc(F)c(F)c2)C1=O (stereo unspecified),.,.,.,6,12,.
O=S(=O)(c1cccs1)N1CN(Cc2ccccc2)c2nc3ccccc3nc21,-9,41*,-8,-1,-2,i
Cn1c(=O)[nH]c(=O)c2c1nc(N1CCCCC1)n2C/C=N/NC(=O)c1cc(Br)ccc1O,-6,46*,-4,-4,8,.
CN(C)c1cccc(-c2ccnc(N3CCC(C(N)=O)CC3)n2)c1,.,.,.,-1,9,.
CCOC(=O)C1=C(C)NC(C)=C(C(=O)OCC)C1C(=O)OCC(=O)NC(C)c1ccccc1 (stereo unspecified),10,45*,2,8,3,.
COc1cc(/C=C/C2=NNC(=O)CC2)cc(OC)c1OC,1,41*,-10,3,1,i
Cc1csc(SCC(=O)Nc2ccccc2C)n1,-7,-7,-11,-8,4,.
C[C@@H]1CN([C@@H](C)CO)C(=O)c2cc(/C=C/c3ccccc3)cnc2O[C@@H]1CN(C)S(=O)(=O)c1ccc(F)cc1,-9,41*,-11,2,3,i
COC(=O)C1CN(C2CC2)CCS(=O)(=O)N1Cc1cn(Cc2ccc(F)cc2)nn1 (stereo unspecified),.,.,.,4,2,.
COc1ccc2cc(C(c3nnnn3C(C)(C)C)N3CCSCC3)c(=O)[nH]c2c1 (stereo unspecified),3,-10,2,-2,2,.
CCOCCCNC(=O)C1CCN(S(=O)(=O)c2cc3c(cc2Br)CCN3C(=O)CC)CC1,.,.,.,-2,-1,.
CC(C)CN(CC(C)C)C(=O)c1ccc2c(c1)NC(=O)C(C)(C)O2,.,.,.,0,-8,.
COc1ccc(C(C(=O)N(C)C2CCCC2)N(Cc2ccc(F)cc2)C(=O)c2ncn[nH]2)cc1OC (stereo unspecified),.,.,.,8,-2,.
CC(C)Cc1nc(N2CCCCC2)c(C#N)c2c1CCC2,-1,39*,-1,-3,0,.
COc1cc(/C=N/Nc2nc3ccccc3[nH]2)cc(OC)c1O,-13,23,-1,-3,-7,.
CN1\C(=C/C=C/C=C/C=[N+](C)C)C(C)(C)c2ccccc21,6,-4,-1,-11,31*,.
Cc1ccccc1Cn1nc(C)c(NC(=O)c2cc3nc(-c4ccco4)cc(C(F)(F)F)n3n2)c1C,10,42*,3,-1,-9,i
CCNC(=O)OC[C@H]1O[C@H](C#Cc2ccc(C(C)(C)C)cc2)C=C[C@H]1OC(C)=O,.,.,.,-1,-9,.
COc1ccc(CCNC(=O)COC(=O)/C=C/c2cc(OC)c(OC)c(OC)c2)cc1OC,-2,25,2,-5,-3,.
COc1ccc(C2C(C#N)=C(C)NC3=C2C(=O)CC(C)(C)C3)cc1 (stereo unspecified),-2,42*,0,-5,-2,.
